Source: PubChem (The Scripps Research Institute Molecular Screening Center)
TbMetRS inhib: Trypanosoma brucei MetRS inhibition; purified T. brucei MetRS, ATP depletion, Kinase-Glo luminescence; inhibition, % at 11.9 µM; 360,000 compounds, 0.4% hits; AID 624268;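 active = inhibition above a per-plate cutoff of the control wells' mean inhibition plus 3 SD, cut at about 5.5% in these data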
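Dosing: 11.9 µM compound single dose, 0.9% DMSO; Assay system: purified T. brucei MetRS enzyme; Measured by: Kinase-Glo luciferase luminescence reporting remaining unconsumed ATP; Schedule: 15 min plus 2 h at 25 °C.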
PLCb3 inh: inhibitors of human phospholipase C beta3; Q01970; AID 720704; Purified PLC-beta3, fluorogenic substrate, fluorescence; 370,000 compounds, 0.18% hits; inhibition, % at 12.2 µM; in the data active = inhibition above about 11%
ADAM10 inh: inhibits human ADAM10 | recombinant ADAM10, EDANS/DABCYL FRET peptide cleavage, 3 h | inhibition, % at 7 µM | 370,000 compounds, 0.62% hits;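 active = inhibition above a per-campaign cutoff equal to the mean of compounds falling between control-based bounds plus 3 SD, cut at about 20% in these data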
PLCg1 inh: blocks human PLC-gamma1 enzyme activity. AID 720700. inhibition, % at 12.2 µM. P19174. purified PLC-gamma1, fluorogenic substrate, fluorescence. 370,000 compounds, 0.84% hits; in the data active = inhibition above about 9.5%
Target sequence (P19174 whole entry, looked up): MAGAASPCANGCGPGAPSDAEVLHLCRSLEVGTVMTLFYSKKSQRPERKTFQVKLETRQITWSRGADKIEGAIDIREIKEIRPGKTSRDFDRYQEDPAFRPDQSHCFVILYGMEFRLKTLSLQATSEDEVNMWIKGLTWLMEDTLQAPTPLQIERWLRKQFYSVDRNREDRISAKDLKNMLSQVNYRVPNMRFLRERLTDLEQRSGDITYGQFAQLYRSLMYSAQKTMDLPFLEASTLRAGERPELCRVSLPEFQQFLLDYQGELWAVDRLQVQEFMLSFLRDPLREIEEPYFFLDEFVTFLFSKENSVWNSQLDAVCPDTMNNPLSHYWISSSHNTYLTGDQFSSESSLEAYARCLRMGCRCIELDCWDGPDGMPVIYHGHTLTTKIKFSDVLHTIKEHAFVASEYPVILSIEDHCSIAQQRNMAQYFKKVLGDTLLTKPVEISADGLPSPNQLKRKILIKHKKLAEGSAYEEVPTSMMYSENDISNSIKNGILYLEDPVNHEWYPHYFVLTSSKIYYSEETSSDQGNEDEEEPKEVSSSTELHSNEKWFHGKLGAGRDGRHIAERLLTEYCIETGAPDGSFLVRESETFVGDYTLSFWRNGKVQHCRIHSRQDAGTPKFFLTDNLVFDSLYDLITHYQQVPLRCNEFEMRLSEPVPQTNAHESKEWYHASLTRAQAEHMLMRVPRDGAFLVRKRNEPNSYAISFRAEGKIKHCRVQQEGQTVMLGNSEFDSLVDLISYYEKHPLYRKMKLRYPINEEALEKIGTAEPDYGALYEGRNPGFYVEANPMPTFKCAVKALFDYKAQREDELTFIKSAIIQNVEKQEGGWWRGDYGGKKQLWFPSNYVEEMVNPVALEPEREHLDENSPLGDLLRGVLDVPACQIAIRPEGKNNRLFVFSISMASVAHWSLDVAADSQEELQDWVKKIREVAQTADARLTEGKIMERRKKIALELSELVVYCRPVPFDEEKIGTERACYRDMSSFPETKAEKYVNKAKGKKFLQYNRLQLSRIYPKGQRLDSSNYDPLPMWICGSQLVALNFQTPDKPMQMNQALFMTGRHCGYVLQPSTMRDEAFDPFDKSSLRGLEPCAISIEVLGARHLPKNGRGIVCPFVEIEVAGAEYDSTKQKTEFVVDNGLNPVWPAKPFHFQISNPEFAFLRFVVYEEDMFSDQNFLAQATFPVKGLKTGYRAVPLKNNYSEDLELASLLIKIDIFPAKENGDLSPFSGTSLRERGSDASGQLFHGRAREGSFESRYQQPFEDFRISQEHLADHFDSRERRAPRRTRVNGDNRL
ADAM17 inh: inhibitors of human ADAM17; recombinant ADAM17, EDANS/DABCYL FRET peptide cleavage; P78536; 370,000 compounds, 0.83% hits; inhibition, % at 6.95 µM;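 active = inhibition above the mean of compounds lying between control limits plus 3 SD, set per campaign, cut at about 8.5% in these data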
ADAM10 confirm: human ADAM10 inhibition, confirmation; inhibition, % at 6.95 µM; shares compounds with ADAM10 inh; ADAM10 QFRET peptide cleavage, EDANS fluorescence; 2,100 compounds, 1% hits;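 active = inhibition above about 20% chosen separately for each screening run, limit read from the data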
ADAM17 counter: ADAM17 inhibition, counter-screen for ADAM10 exosite hits; shares compounds with ADAM10 inh; inhibition, % at 6.95 µM; 2,100 compounds, 0.5% hits; AID 743214; ADAM17 QFRET peptide cleavage, EDANS fluorescence;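 active = mean triplicate inhibition above the solvent-only control wells' mean plus 3 SD, cut at about 12% in these data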
Each line names hits and unclear results; the compound was inactive in the other large screens (follow-up assays come after a bar, where shown). Most compounds without a hit are left out; they make up all but 2.3% or so of the library.

O=C(Nc1cccnc1)c1ccc(COc2ccccc2Cl)o1	none
COc1cccc(/C=N/N2CCN(C)CC2)c1	none
O=C(NC1CCCc2ccccc21)c1cccc(S(=O)(=O)N2CCN(c3ccccc3)CC2)c1 (configuration not stated)	ADAM10 inh 20, ADAM17 inh 9.5 | ADAM10 confirm inactive | ADAM17 counter inactive
Nc1nc(NCc2ccccc2)nc(NCc2ccccc2)c1[N+](=O)[O-]	none
N#Cc1ccc(CN(Nc2ccccc2)c2ccccc2)cc1	ADAM10 inh 27 | ADAM10 confirm inactive | ADAM17 counter inactive
O=S(=O)(Nc1cccc2cccnc12)c1ccc(S(=O)(=O)N2CCCC2)cc1	ADAM10 inh 22 | ADAM10 confirm inactive | ADAM17 counter inactive
C=CCn1ccc(=O)nc1SC	none
COc1ccc(-c2cc(N)n(S(=O)(=O)c3ccc(C)cc3)n2)c(OC)c1	none
O=C(/C=C/c1ccco1)NC(=S)Nc1ccccc1	ADAM10 inh 23 | ADAM10 confirm inactive | ADAM17 counter inactive
CCOc1cccc(C(=O)Nc2ccc(N(CC)CC)cc2)c1	ADAM10 inh 27 | ADAM10 confirm inactive | ADAM17 counter inactive
CCN(CC)S(=O)(=O)c1ccc(S(=O)(=O)N2CCC(N3CCCCC3)CC2)cc1	none
CCOc1nc(N2CCOCC2)nc(C)c1[N+](=O)[O-]	ADAM10 inh 20 | ADAM10 confirm inactive | ADAM17 counter inactive
CCC(C)(C#CCN1CCCCC1)OCCC#N (configuration not stated)	none
O=C(CCC(=O)Nc1ccccc1Cl)NNC(=S)Nc1ccccc1C(F)(F)F	ADAM10 inh 28 | ADAM10 confirm inactive | ADAM17 counter inactive
Cc1ccc(OCC(=O)NNC(=O)C(=O)NC(C)(C)C)cc1	ADAM10 inh 21 | ADAM10 confirm inactive | ADAM17 counter inactive
CCOC(=O)C1(CCc2ccccc2)CCN(C(=O)C(C)n2cncn2)CC1 (configuration not stated)	none
CCc1cccc(C)c1NC(=O)COC(=O)CSCc1ccccc1	none
ClN=C1C=CC=CC1=NCl	none (no result: PLCb3 inh, ADAM10 inh, PLCg1 inh, ADAM17 inh)
CC(=O)Nc1nc2ncccn2c1-c1ccc(C)cc1	none (no result: TbMetRS inhib)
CC12CCC(=O)N1C(C(=O)Nc1ccc(S(=O)(=O)N3CCCCC3)cc1)CS2 (configuration not stated)	none
COc1ccc(C2(c3ccc(OC)cc3)NC(=O)N(CC(=O)Nc3ccccc3C(F)(F)F)C2=O)cc1	ADAM10 inh 21 | ADAM10 confirm inactive | ADAM17 counter inactive
Cc1ccc(CNC(=O)c2cnc(-c3ccccn3)nc2C(F)(F)F)cc1	none
CC(=O)c1cnc2ncnn2c1C	none
O=C(c1cccc(Cl)c1)N1CCC(=O)N([C@H](COCc2cccc(Cl)c2)Cc2ccccc2)CC1	ADAM10 inh 20 | ADAM10 confirm inactive | ADAM17 counter inactive
CC1(C(=O)NCc2cccc3ccccc23)CCN1Cc1ccccc1OC(F)F (configuration not stated)	ADAM10 inh 21 | ADAM10 confirm inactive | ADAM17 counter inactive
O=C1c2ccccc2C(=O)N1CCc1c(-c2ccccc2)[nH]c2ccccc12	ADAM10 inh 20 | ADAM10 confirm inactive | ADAM17 counter inactive
COc1cccc(-c2cccc(NC(=O)C3CCN(CCCn4cccn4)CC3)c2)c1	none
O=C(O)c1cccc(Nc2nc(-c3ccc([N+](=O)[O-])cc3)nc3ccccc23)c1	none
CC(=O)Nc1ccc(-c2ccnc3c2CC(C)(C(=O)Nc2ccc(Cl)c(C(F)(F)F)c2)O3)cc1 (configuration not stated)	ADAM10 inh 20 | ADAM10 confirm inactive | ADAM17 counter inactive
COc1ccc(NC(=O)c2ccc(-c3ccccc3)cc2)cc1NS(=O)(=O)c1ccc(F)cc1	ADAM10 inh 24 | ADAM10 confirm 31 | ADAM17 counter inactive
COc1ccc(CCNC(=O)CCn2cccc2)cc1OC	none
C#CCNCCS(=O)(=O)N(Cc1ccc(Br)cc1)[C@@H](CC(C)C)C(=O)O	none
